In ChEMBL document CHEMBL5380787, “Optimized M24B Aminopeptidase Inhibitors for CARD8 Inflammasome Activation” (J Med Chem, 2023):
The source made the active and inactive calls. No cut-off for these calls is given here.

Legend:
[1] = system: MV4-11; test: Cytotoxicity against CASP1 knockout human MV4-11 cells assessed as reduction in cell viability at 0.015 to 100 uM incubated for 24 hrs by celltiter-glo assay; type: functional; conditions: dose 0.015-100 µM
Summary of the method: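 MV4;11 cells (WT or CASP1−/−), grown in RPMI 1640 with 10% FBS at 37 °C, 5% CO2, plated 2000 cells/well, dosed by pintool across 100 μM to 15.2 nM in three-fold steps for 24 h. Viability by CellTiter-Glo luminescence after 2 min shaking and 10 min at 25 °C. IC50 as mean ± SEM of three biological replicates.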

[2] = Stability of the compound in human MV4-11 cells assessed as de-esterification by measuring parent compound remaining measured after 24 hrs by LC-MS analysis; type: ADME, cell-based; conditions: read-out: Stability
Summary of the method: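 Compound was incubated in conditioned medium from MV4;11 cells for 24 h at 37 °C, and LC/MS then measured intact ester remaining and the de-esterified free acid. n = 3, mean ± SEM.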

[3] = Drug metabolism of the compound in human MV4-11 cells assessed as de-esterified metabolite formation by LC-MS analysis; type: ADME, cell-based
[4] = system: OCI-AML2; test: Induction of cell death in human OCI-AML2 cells assessed as increase in PI uptake at 6.25 uM incubated for 6 hrs by PI staining based fluorescence analysis; type: functional
Summary of the method: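 PI flux assay. 2 × 10^4 MV4;11 (WT, CARD8−/− or CASP1−/−) or OCI-AML2 cells in RPMI were given compound at 6.25 μM plus PI at 10 μM final. Fluorescence (Ex/Em 535/617 nm) was read every 5 min at 37 °C for 6 h, baseline-corrected to DMSO and normalized to the maximum response. n = 3.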

[5] = Stability in human MV4-11 cells assessed as retention time of parent compound incubated for 24 hrs by LC/MS analysis; type: ADME, cell-based; conditions: mv4-11, 24 h
Summary of the method: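 Compound was held in MV4;11 conditioned medium for 24 h at 37 °C, then LC/MS was run, recording the retention times of the parent ester and its free acid.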

Row | remaining at 24 h [2] [%] | Drug metabolism [3] | Retention_time [5] [min] | SMILES | Activity [1] [%] | Activity [4]
1 | 50 |  |  | COC(=O)[C@@H]1CCCN1C(=O)[C@@H](O)[C@H](N)CC(C)C | 95 | 
2 |  | Metabolite_Detected | 2.82 | COC(=O)[C@H](CC(C)C)NC(=O)[C@@H]1CCCN1C(=O)[C@@H](O)[C@H](N)CC(C)C |  | Active
